For assay [1], the system named is A549. The experiment in a line: Inhibition of bleomycin-induced unscheduled DNA synthesis in human A549 cells at 3 uM. Type of assay: functional, cell-based. The gist of the method: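 A549 cells (~5×10^5) treated with 10 mM bleomycin for 30 min at 37 °C. Then 10 mM hydroxyurea, 2 mM nicotinamide, 5 µCi [3H]thymidine and inhibitor added, incubated 3 h. Stopped with ice-cold saline. Cells collected and TCA-precipitated on ice 30 min for scintillation counting of incorporated label. Run in triplicate.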

Assay [2] deals with A549. Put plainly: Effect on DNA polymerase beta expression in human A549 cells at 3 uM after 48 hrs by Western blot analysis. Type of assay: functional, cell-based. The method, boiled down:
(§1)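 A549 cells grown in Ham's F12K with 10% fetal calf serum, exposed 48 h to compound. Whole-cell extracts prepared by freeze/thaw lysis, cleared at 15,000 × g. Extracts resolved on 15% SDS-PAGE, transferred to PVDF and probed with anti-human pol β antibody. Anti-β-actin served as loading control. HRP anti-goat IgG detection, followed by densitometric quantification.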
In general terms: In western blotting, separated proteins are transferred to a membrane and probed.

In assay [3] the test system is A549. The experiment in a line: Cytotoxicity against human A549 cells after 48 hrs by MTT assay. The conditions noted are these: A549, 48 h. For orientation: Formazan colour is commonly taken as a measure of viable cells.
Assay [4] has as its system A549. The experiment in a line: Effect on DNA polymerase beta expression in human A549 cells at 6 uM after 48 hrs by Western blot analysis. Type of assay: functional, cell-based. The gist of the method: as §1
In assay [5] the test system is A549. Put plainly: Inhibition of bleomycin-induced unscheduled DNA synthesis in human A549 cells at 6 uM. It counts as functional, cell-based. The method, boiled down: (§2)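 A549 cells (~5×10^5) treated with 10 mM bleomycin for 30 min at 37 °C. DMSO, 10 mM hydroxyurea, 2 mM nicotinamide, 5 μCi [3H]thymidine and inhibitor then added, triplicate flasks per concentration. Incubated 3 h, stopped with ice-cold saline. Cells pelleted and treated with ice-cold 5% TCA for 30 min; incorporated radioactivity read by scintillation counting.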

The test system of assay [6] is A549. Put plainly: Inhibition of bleomycin-induced unscheduled DNA synthesis in human A549 cells at 25 uM. It counts as functional, cell-based. The gist of the method:
as §2

The target in assay [7] is DNA polymerase beta (Rattus norvegicus) (UniProt P06766). Put plainly: Inhibition of polymerase activity of DNA polymerase beta.
Assay [8] has the same target. The experiment in a line: Inhibition of lyase activity of DNA polymerase beta.
For assay [9], the system named is A549. The experiment in a line: Effect on DNA polymerase beta expression in human A549 cells at 25 uM after 48 hrs by Western blot analysis. Type of assay: functional, cell-based. The gist of the method: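 A549 cells grown at 37 °C, 5% CO2 in Kaighn's F12 with 10% fetal calf serum, exposed 48 h to inhibitor at 25 μM (final DMSO <0.05%). Whole-cell extracts made by freeze/thaw, then resolved on 15% SDS-PAGE and blotted to PVDF. Probed with anti-human pol β antibody, with anti-β-actin as loading control. HRP detection; bands scanned and quantified.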

Activity calls are given as the source filed them. The rule behind the calls is not given here.

For `C=C(C)[C@@H]1CC[C@]2(C(=O)O)CC[C@]3(C)[C@H](CC[C@@H]4[C@@]5(C)CC[C@H](O)C(C)(C)[C@@H]5CC[C@]43C)[C@@H]12` [BETULINIC ACID], in the assay on A549 [1], the result was Active. Moreover, the result with A549 [2] was inactive. For the same compound, in the assay on A549 [3], the midpoint of inhibition, the IC50, lay at 6.65 µM.

For the compound `O=c1ccc2ccc(Oc3cc4ccc(O)cc4oc3=O)cc2o1` [EDGEWORIN], in the assay with A549 [4], the result was inactive. In the assay on A549 [3], the midpoint of inhibition, the IC50, lay at 80.2 µM. In addition, the outcome in the assay with A549 [5] was Active.

With `CC1(C)CC[C@]2(C(=O)O)CC[C@]3(C)C(=CC[C@@H]4[C@@]5(C)CC[C@H](O)C(C)(C)[C@@H]5CC[C@]43C)[C@@H]2C1` [OLEANOLIC_ACID], the result in the assay with A549 [6] was Active. In addition, the IC50 (in general, the point on the concentration scale where inhibition reaches its midpoint) in assay [7] is 25 µM; in [8] it was 26.3 µM; with A549 [3] it was above 100 µM. Moreover, the outcome with A549 [9] was inactive.

Consider `CC[C@H](/C=C/[C@@H](C)[C@H]1CC[C@H]2[C@@H]3CC=C4C[C@@H](O)CC[C@]4(C)[C@H]3CC[C@]12C)C(C)C` [STIGMASTEROL], for which the result in the assay with A549 [4] was inactive. In addition, the IC50 is above 250 µM in [7], 60.3 µM in assay [8] and 98.2 µM with A549 [3].

The record behind these values is ChEMBL document CHEMBL1144753, “Inhibitors of DNA polymerase beta: activity and mechanism” (Bioorg Med Chem, 2008).
